Measurements from ChEMBL document CHEMBL5154895, “Mechanistic Studies and In Vivo Efficacy of an Oxadiazole-Containing Antibiotic” (J Med Chem, 2022).
In brackets after ≈: the same amount, converted by molar mass. Activity calls are given as the source filed them. The calls are words filed in the database; no cut-off is given here.

How the values were obtained:
Staphylococcus aureus [1] = assay: Antibacterial activity against methicillin-resistant Staphylococcus aureus NRS123 assessed as inhibition of bacterial growth incubated for 18 to 20 hrs by broth microdilution method; type: functional; details: time 18-20 hrs
How it was run: (§1)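 Broth microdilution per CLSI. Inoculum was set to 0.5 McFarland and diluted in CAMHB to about 5×10^5 CFU/mL. Serial dilutions of agent were incubated aerobically at 37 °C for 18–20 h. MIC was read visually as the lowest concentration with complete growth inhibition.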

Staphylococcus aureus [2] = assay: Downregulation of DNA-binding response regulator protein expression in Staphylococcus aureus measured after 2 hrs by LC-MS/MS analysis; type: functional
How it was run: (§2)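 S. aureus ATCC 25923 at OD600 0.6 was treated with compound or DMSO for 2 h at 37 °C, normalised to OD600 1.1, and washed in PBS. Cells were pressure-lysed in 100 mM ammonium bicarbonate, then acetone-precipitated, reduced with DTT, alkylated with iodoacetamide, and digested with trypsin/Lys-C. Peptides were desalted and run on LC-MS/MS. Label-free quantitation used proteins present in all 3 samples, filtered at p<0.05 against DMSO.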

Mus musculus = assay: Acceleration of wound healing in methicillin-resistant Staphylococcus aureus USA300 infected Balb/c mouse model assessed as reduction in IL-1beta level in skin wounds administered topically twice daily 2 days post infection and measured after 5 days post compound treatment; type: functional, organism-based; details: time 5.0 day
How it was run: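 Mice had two 6-mm dorsal excisional wounds, each infected with 20 μL of 4.2×10^9 CFU/mL MRSA USA300 and covered with Tegaderm. Treatment began 2 days after infection (n=5 per group): 2% compound in petroleum jelly applied topically twice daily for 5 days. Right-wound homogenates in PBS were centrifuged, supernatants pooled per group, and protein normalised by BCA. Cytokines were measured by mouse cytokine array (pg/mL).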

Staphylococcus aureus [3] = assay: Downregulation of threonine synthase protein expression in Staphylococcus aureus measured after 2 hrs by LC-MS/MS analysis; type: functional
How it was run: (§3)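 S. aureus ATCC 25923 at OD600 0.6 exposed to compound or DMSO control for 2 h at 37°C, normalized to OD600 1.1 and PBS-washed. Cells were pressure-cycling lysed in 100 mM ammonium bicarbonate, and 50 μg protein was acetone-precipitated, reduced and alkylated, then Trypsin/Lys-C digested and C18-desalted. About 1 μg peptides went to LC-MS/MS. Label-free quantitation kept proteins present in all 3 samples, filtered at p <0.05.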

Staphylococcus aureus [4] = assay: Downregulation of DNA recombination protein RecF expression in Staphylococcus aureus measured after 2 hrs by LC-MS/MS analysis; type: functional; how it was run: as §2
Staphylococcus aureus [5] = assay: Upregulation of haptoglobin-binding heme uptake protein HarA expression in Staphylococcus aureus measured after 2 hrs by LC-MS/MS analysis; type: functional; how it was run: as §3
Staphylococcus aureus [6] = assay: Antibacterial activity against vancomycin-resistant Staphylococcus aureus 10 assessed as inhibition of bacterial growth incubated for 18 to 20 hrs by broth microdilution method; type: functional; details: time 18-20 hrs; how it was run: as §1
Staphylococcus aureus [7] = assay: Downregulation of PTS mannose transporter subunit IIABC protein expression in Staphylococcus aureus measured after 2 hrs by LC-MS/MS analysis; type: functional; how it was run: as §2
Staphylococcus aureus [8] = assay: Upregulation of thiol reductase thioredoxin expression in Staphylococcus aureus measured after 2 hrs by LC-MS/MS analysis; type: functional; how it was run: as §3
Staphylococcus aureus [9] = assay: Downregulation of IlvA protein expression in Staphylococcus aureus assessed as log2 of fold change in protein level measured after 2 hrs by LC-MS/MS analysis relative to control; type: functional; how it was run: as §2
Staphylococcus aureus [10] = assay: Downregulation of Nuc protein expression in Staphylococcus aureus assessed as log2 of fold change in protein level measured after 2 hrs by LC-MS/MS analysis relative to control; type: functional; how it was run: as §2
Staphylococcus aureus [11] = assay: Antibacterial activity against methicillin-resistant Staphylococcus aureus NRS 386 assessed as inhibition of bacterial growth incubated for 18 to 20 hrs by broth microdilution method; type: functional; details: time 18-20 hrs; how it was run: as §1
Staphylococcus aureus [12] = assay: Downregulation of CarB protein expression in Staphylococcus aureus assessed as log2 of fold change in protein level measured after 2 hrs by LC-MS/MS analysis relative to control; type: functional; how it was run: as §2
[13] = Toxicity in Balb/c mouse infected with methicillin-resistant Staphylococcus aureus USA300 assessed as chronic inflammatory response administered topically twice daily 2 days post infection and measured after 5 days post compound treatment by H and E staining based histopathological analysis; details: in vivo, topical_or_ocular, 120 h, time 5 day
How it was run: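 MRSA USA300-infected punch wounds in mice, n=5. Topical 2% agent or petroleum jelly vehicle twice daily from day 2 for 5 days. The left wound was formalin-fixed, cut into 4-μm sections and H&E-stained. Whole slides were scanned and assessed by a board-certified veterinary pathologist for necrosis, inflammation, haemorrhage and related features.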

Staphylococcus aureus [14] = assay: Downregulation of LukS-PV protein expression in Staphylococcus aureus assessed as log2 of fold change in protein level measured after 2 hrs by LC-MS/MS analysis relative to control; type: functional; how it was run: as §2
Staphylococcus aureus [15] = assay: Downregulation of LukD protein expression in Staphylococcus aureus assessed as log2 of fold change in protein level measured after 2 hrs by LC-MS/MS analysis relative to control; type: functional; how it was run: as §2
Streptococcus pyogenes = assay: Antibacterial activity against Streptococcus pyogenes MGAS 1882 assessed as inhibition of bacterial growth incubated for 18 to 20 hrs by broth microdilution method; type: functional; details: time 18-20 hrs
How it was run: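 Broth microdilution with a 0.5 McFarland inoculum diluted in tryptic soy broth to about 5 × 10^5 CFU/mL. Serial compound dilutions incubated aerobically at 37° C for 18–20 hours. MIC read visually as the lowest concentration with no growth.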

Staphylococcus aureus [16] = assay: Downregulation of peptidase protein expression in Staphylococcus aureus measured after 2 hrs by LC-MS/MS analysis; type: functional; how it was run: as §3
Staphylococcus aureus [17] = assay: Downregulation of GloB protein expression in Staphylococcus aureus assessed as log2 of fold change in protein level measured after 2 hrs by LC-MS/MS analysis relative to control; type: functional; how it was run: as §2
Staphylococcus aureus [18] = assay: Inhibition of Glc2-DAG in Staphylococcus aureus ATCC 25923 assessed as reduction in alpha-naphthol at 0.25 to 2 ug/ml measured after 5 hrs by thin layer chromatography; details: dose 0.25-2 µg/ml
How it was run: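 Cells were normalized to OD600 0.9 and washed in 0.1 M sodium acetate pH 4.7. Lipids were Bligh-Dyer extracted and dried under nitrogen, then run on TLC with α-naphthol/sulfuric acid staining. The stained band was identified as Glc2-DAG by MALDI-TOF.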

Staphylococcus aureus [19] = assay: Upregulation of Bsh protein expression in Staphylococcus aureus assessed as log2 of fold change in protein level measured after 2 hrs by LC-MS/MS analysis relative to control; type: functional; how it was run: as §3

CC1CC(C)CN(S(=O)(=O)c2ccc(C(=O)Nc3nnc(-c4ccc(C(F)(F)F)cc4)o3)cc2)C1 (stereo unspecified)
MIC (Staphylococcus aureus [1]): 0.25 µg/mL (≈ 0.492 µM)
Activity (Staphylococcus aureus [2]): Active
Activity (Mus musculus): Active
Activity (Staphylococcus aureus [3]): Active
Activity (Staphylococcus aureus [4]): Active
Activity (Staphylococcus aureus [5]): Active
MIC (Staphylococcus aureus [6]): 0.25 µg/mL (≈ 0.492 µM)
Activity (Staphylococcus aureus [7]): Active
Activity (Staphylococcus aureus [8]): Active
log2FC (Staphylococcus aureus [9]): -2
log2FC (Staphylococcus aureus [10]): -5.1
MIC (Staphylococcus aureus [11]): 0.25 µg/mL (≈ 0.492 µM)
log2FC (Staphylococcus aureus [12]): -2
Activity [13]: Toxic
log2FC (Staphylococcus aureus [14]): -3.7
log2FC (Staphylococcus aureus [15]): -2
MIC (Streptococcus pyogenes): 0.06 µg/mL (≈ 0.118 µM)
Activity (Staphylococcus aureus [16]): Active
log2FC (Staphylococcus aureus [17]): -2
inhibition (Staphylococcus aureus [18]): Active
log2FC (Staphylococcus aureus [19]): 3.6
